# Published values of several laboratories.
# Each line is one published result; the experiments were not run side by side.
# OPRK1: Kappa-type opioid receptor (OPRK1, Homo sapiens, UniProt P41145)
SMILES,target,read-out,technique,setting,Ki [nM]
CC(=O)Nc1ccccc1-c1cnc2c(c1)C[C@@]1(OCCCc3ccccc3)[C@H]3Cc4ccc(O)c5c4[C@@]1(CCN3CC1CC1)[C@H]2O5,OPRK1,cell-free assay,,,13.5
CN[C@]1(c2ccccc2Cl)CCCCC1=O,OPRK1,ligand displacement,radioligand,,8500
C[C@H]1[C@H]2Cc3ccc(O)cc3[C@]1(C)CCN2CC1CC1,"Kappa-type opioid receptor (OPRK1, Homo sapiens, UniProt P41145, I135L)",cell-free assay,,,2.95
CCCC[C@@H](NC(=O)[C@@H](N)Cc1ccc(O)cc1)C(=O)NCC(=O)N[C@@H](Cc1ccc(F)cc1)C(=O)N(C)CCC[C@@]1(c2ccc(F)cc2)OCc2cc(C#N)ccc21,OPRK1,cell-free assay,,,68
Fc1ccccc1CC(c1ccccc1)N1CCCC1 (centres unmarked),OPRK1,ligand displacement,radioligand,,642
C[C@@H](NC(=O)[C@@H](N)Cc1ccc(O)cc1)C(=O)NCC(=O)N[C@@H](Cc1ccccc1)C(=O)N(C)CCC[C@@]1(c2ccc(F)cc2)OCc2cc(C#N)ccc21,OPRK1,cell-free assay,,,86
Cc1ccc(Cc2ccc3c(c2)CN(C(=O)[C@@H](N)Cc2c(C)cc(O)cc2C)CC3)cc1,OPRK1,ligand displacement,radioligand,cell membranes,233
Oc1ccc2c3c1O[C@H]1c4ncc(-c5ccccc5)cc4C[C@@]4(OCCCc5cccnc5)[C@@H](C2)N(CC2CC2)CC[C@]314,OPRK1,cell-free assay,,,5.3
Cc1cc(O)cc(C)c1C[C@H](N)C(=O)N1CCc2ccc(Cc3ccccc3N)cc2C1,OPRK1,ligand displacement,radioligand,cell membranes,25
COc1ccsc1CNCC[C@@]1(c2ccccn2)CCOC2(CCCC2)C1,OPRK1,cell-free assay,,,2700
Cc1cc(O)cc(C)c1C[C@H](N)C(=O)N1CCc2ccc(Cc3ccccc3[N+](=O)[O-])cc2C1,OPRK1,ligand displacement,radioligand,cell membranes,2.6
C[C@@H](NC(=O)[C@@H](N)Cc1ccc(O)cc1)C(=O)NCC(=O)N[C@@H](Cc1ccc(Cl)cc1)C(=O)N(C)CCC[C@@]1(c2ccc(F)cc2)OCc2cc(C#N)ccc21,OPRK1,cell-free assay,,,43
Cc1cc(O)cc(C)c1C[C@H](N)C(=O)N1CCc2ccc(Cc3ccc([N+](=O)[O-])cc3)cc2C1,OPRK1,ligand displacement,radioligand,cell membranes,22
CC[C@H](C)[C@H](NC(=O)[C@H](CCCNC(=N)N)NC(=O)[C@H](CC(C)C)NC(=O)[C@@H](N)Cc1ccccc1)C(=O)N[C@@H](CCCNC(=N)N)C(=O)N1CCC[C@H]1C(=O)N[C@@H](CCCCN)C(=O)O,OPRK1,ligand displacement,radioligand,,> 10000
